In brackets after ≈: the same amount, converted by molar mass.
Tests used:
Enterobacter cloacae [1] = assay: Antimicrobial activity against aac(6')-Ib-cr-negative Enterobacter cloacae GZ47 harboring qnrB and qnrS genes by agar dilution method; type: functional
Enterobacter cloacae [2] = assay: Antimicrobial activity against aac(6')-Ib-cr-negative Enterobacter cloacae GZ51 harboring qnrA gene by agar dilution method in presence of clavulanic acid; type: functional
In short: (§1)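 MICs were determined by CLSI agar dilution (M7-A7) and interpreted by CLSI M100-S17 breakpoints. The curator's line names the β-lactamase inhibitor added.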

Citrobacter freundii [3] = assay: Antimicrobial activity against aac(6')-Ib-cr-positive Citrobacter freundii TJ15 harboring GyrA T83I, ParC S80I mutant, wild-type GyrB, qnrB genes by agar dilution method in presence of clavulanic acid; type: functional; in short: as §1
Enterobacter cloacae [4] = assay: Antimicrobial activity against aac(6')-Ib-cr-negative Enterobacter cloacae SH39T harboring qnrA gene by agar dilution method; type: functional
Escherichia coli [5] = assay: Antimicrobial activity against aac(6')-Ib-cr-negative Escherichia coli PU12T harboring wild-type GyrA, GyrB, ParC and qnrS genes by agar dilution method in presence of clavulanic acid; type: functional
In short: (§2)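 Transconjugants came from conjugation of qnr and/or aac(6')-Ib-cr-carrying donors with azide-resistant E. coli J53. […] MICs were determined by CLSI agar dilution (M7-A7) and interpreted by M100-S17.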

Klebsiella pneumoniae [6] = assay: Antimicrobial activity against aac(6')-Ib-cr-negative Klebsiella pneumoniae SY22 harboring GyrA S83I, ParC S80I mutant, wild-type GyrB and qnrS genes by agar dilution method in presence of clavulanic acid; type: functional; in short: as §1
Klebsiella pneumoniae [7] = assay: Antimicrobial activity against aac(6')-Ib-cr-positive Klebsiella pneumoniae JN132 harboring GyrA S83I, ParC S80I mutant, wild-type GyrB and qnrB genes by agar dilution method; type: functional
In short: (§3)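 MICs were determined on clinical isolates by CLSI agar dilution (M7-A7) and interpreted against CLSI M100-S17 breakpoints.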

Enterobacter cloacae [8] = assay: Antimicrobial activity against aac(6')-Ib-cr-negative Enterobacter cloacae SH39 harboring GyrA S83I, ParC S80I mutant, wild-type GyrB and qnrA genes by agar dilution method in presence of clavulanic acid; type: functional; in short: as §1
Klebsiella pneumoniae [9] = assay: Antimicrobial activity against aac(6')-Ib-cr-positive Klebsiella pneumoniae SY26T harboring wild-type GyrA, ParC, GyrB and qnrB genes by agar dilution method in presence of clavulanic acid; type: functional; in short: as §2
Escherichia coli [10] = assay: Antimicrobial activity against aac(6')-Ib-cr-positive Escherichia coli FJ3T harboring wild-type GyrA, ParC, GyrB and qnrB genes by agar dilution method
Klebsiella pneumoniae [11] = assay: Antimicrobial activity against aac(6')-Ib-cr-positive Klebsiella pneumoniae GZ40T harboring qnrB gene by agar dilution method
Enterobacter cloacae [12] = assay: Antimicrobial activity against aac(6')-Ib-cr-negative Enterobacter cloacae FJ67T harboring qnrS gene by agar dilution method; type: functional
Klebsiella pneumoniae [13] = assay: Antimicrobial activity against aac(6')-Ib-cr-positive Klebsiella pneumoniae SY26 harboring GyrA S83I, ParC S80I mutant, wild-type GyrB and qnrB genes by agar dilution method; type: functional; in short: as §3
Citrobacter freundii [14] = assay: Antimicrobial activity against aac(6')-Ib-cr-positive Citrobacter freundii JN1 harboring GyrA T83I, ParC S80I mutant, wild-type GyrB and qnrA genes by agar dilution method; type: functional
In short: (§4)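 MICs were determined by the CLSI agar dilution method (M7-A7) and interpreted against CLSI M100-S17 breakpoints.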

Klebsiella pneumoniae [15] = assay: Antimicrobial activity against aac(6')-Ib-cr-positive Klebsiella pneumoniae SY26T harboring wild-type GyrA, ParC, GyrB and qnrB genes by agar dilution method; type: functional
In short: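 Transconjugants were made by conjugating a qnr/aac(6')-Ib-cr donor with azide-resistant E. coli J53. MICs were read by CLSI agar dilution (M7-A7) and interpreted per M100-S17.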

Klebsiella pneumoniae [16] = assay: Antimicrobial activity against aac(6')-Ib-cr-positive Klebsiella pneumoniae WH99 harboring wild-type GyrA, ParC, GyrB and qnrB genes by agar dilution method in presence of clavulanic acid; type: functional
In short: (§5)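 MICs measured by CLSI agar dilution (M7-A7) and interpreted against CLSI M100-S17 breakpoints. Strains were clinical Enterobacteriaceae isolates or the azide-resistant E. coli J53 recipient.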

Enterobacter cloacae [17] = assay: Antimicrobial activity against aac(6')-Ib-cr-negative Enterobacter cloacae GZ47T harboring qnrB gene by agar dilution method in presence of clavulanic acid; type: functional; in short: as §4
Escherichia coli [18] = assay: Antimicrobial activity against aac(6')-Ib-cr-positive Escherichia coli FJ3 harboring GyrA S83L, ParC S80R mutant, wild-type GyrB and qnrB genes by agar dilution method; type: functional; in short: as §4
Citrobacter freundii [19] = assay: Antimicrobial activity against aac(6')-Ib-cr-negative Citrobacter freundii JN64T harboring qnrA gene by agar dilution method in presence of clavulanic acid; type: functional; in short: as §2
Enterobacter cloacae [20] = assay: Antimicrobial activity against aac(6')-Ib-cr-negative Enterobacter cloacae FJ61T harboring qnrS gene by agar dilution method in presence of clavulanic acid; type: functional; in short: as §2
Klebsiella pneumoniae [21] = assay: Antimicrobial activity against aac(6')-Ib-cr-positive Klebsiella pneumoniae JN41 harboring GyrA S83I, ParC S80I mutant, wild-type GyrB and qnrB genes by agar dilution method; type: functional; in short: as §3
Escherichia coli [22] = assay: Antimicrobial activity against aac(6')-Ib-cr-positive Escherichia coli FJ3T harboring wild-type GyrA, ParC, GyrB and qnrB genes by agar dilution method in presence of clavulanic acid; type: functional; in short: as §2
Enterobacter cloacae [23] = assay: Antimicrobial activity against aac(6')-Ib-cr-positive Enterobacter cloacae FJ63 harboring GyrA S83I, GyrA D87A, ParC S80I mutant, wild-type GyrB and qnrS genes by agar dilution method in presence of Tazobactam; type: functional; in short: as §4
Klebsiella pneumoniae [24] = assay: Antimicrobial activity against aac(6')-Ib-cr-positive Klebsiella pneumoniae WH99 harboring wild-type GyrA, ParC, GyrB and qnrB genes by agar dilution method in presence of Tazobactam; type: functional; in short: as §5
Enterobacter cloacae [25] = assay: Antimicrobial activity against aac(6')-Ib-cr-negative Enterobacter cloacae WH42T harboring qnrA gene by agar dilution method in presence of Tazobactam; type: functional; in short: as §4
Escherichia coli [26] = assay: Antimicrobial activity against Escherichia coli J53 harboring wild-type GyrA, ParC, GyrB genes by agar dilution method in presence of beta-lactamase inhibitor Tazobactam; type: functional; in short: as §5
Enterobacter cloacae [27] = assay: Antimicrobial activity against aac(6')-Ib-cr-positive Enterobacter cloacae FJ63T harboring qnrS gene by agar dilution method in presence of Tazobactam; type: functional; in short: as §4
Escherichia coli [28] = assay: Antimicrobial activity against aac(6')-Ib-cr-negative Escherichia coli PU12 harboring GyrA S83L mutant, wild-type GyrB, ParC and qnrS genes by agar dilution method in presence of Tazobactam; type: functional; in short: as §5
Enterobacter cloacae [29] = assay: Antimicrobial activity against aac(6')-Ib-cr-negative Enterobacter cloacae FJ67T harboring qnrS gene by agar dilution method in presence of Tazobactam; type: functional; in short: as §4
Enterobacter cloacae [30] = assay: Antimicrobial activity against aac(6')-Ib-cr-negative Enterobacter cloacae FJ67 harboring […] and qnrS genes by agar dilution method in presence of Tazobactam; type: functional; in short: as §4
Enterobacter cloacae [31] = assay: Antimicrobial activity against aac(6')-Ib-cr-negative Enterobacter cloacae SH39 harboring GyrA S83I, ParC S80I mutant, wild-type GyrB and qnrA genes by agar dilution method in presence of Tazobactam; type: functional; in short: as §4
Klebsiella pneumoniae [32] = assay: Antimicrobial activity against aac(6')-Ib-cr-positive Klebsiella pneumoniae GZ40T harboring qnrB gene by agar dilution method in presence of Tazobactam; type: functional; in short: as §4

## CO/N=C(\C(=O)N[C@@H]1C(=O)N2C(C(=O)O)=C(COC(C)=O)CS[C@H]12)c1csc(N)n1 [CEFOTAXIME]
Enterobacter cloacae [1]
  MIC: 64 µg/mL (≈ 141 µM)
Enterobacter cloacae [2]
  MIC: 32 µg/mL
Citrobacter freundii [3]
  MIC: 16 µg/mL
Enterobacter cloacae [4]
  MIC: 0.032 µg/mL (≈ 0.0703 µM)
Escherichia coli [5]
  MIC: 0.032 µg/mL
Klebsiella pneumoniae [6]
  MIC: 0.064 µg/mL
Klebsiella pneumoniae [7]
  MIC: 32 µg/mL (≈ 70.3 µM)
Enterobacter cloacae [8]
  MIC: 32 µg/mL
Klebsiella pneumoniae [9]
  MIC: 0.032 µg/mL
Escherichia coli [10]
  MIC: 64 µg/mL (≈ 141 µM)
Klebsiella pneumoniae [11]
  MIC: 0.032 µg/mL (≈ 0.0703 µM)
Enterobacter cloacae [12]
  MIC: 64 µg/mL (≈ 141 µM)
Klebsiella pneumoniae [13]
  MIC: 8 µg/mL (≈ 17.6 µM)
Citrobacter freundii [14]
  MIC: > 256 µg/mL
Klebsiella pneumoniae [15]
  MIC: 4 µg/mL (≈ 8.78 µM)
Klebsiella pneumoniae [16]
  MIC: 64 µg/mL
Enterobacter cloacae [17]
  MIC: 0.5 µg/mL
Escherichia coli [18]
  MIC: 128 µg/mL (≈ 281 µM)
Citrobacter freundii [19]
  MIC: 0.064 µg/mL
Enterobacter cloacae [20]
  MIC: 0.032 µg/mL
Klebsiella pneumoniae [21]
  MIC: 32 µg/mL (≈ 70.3 µM)
Escherichia coli [22]
  MIC: 0.032 µg/mL

## CCN1CCN(C(=O)N[C@@H](C(=O)N[C@@H]2C(=O)N3[C@@H]2SC(C)(C)[C@@H]3C(=O)O)c2ccccc2)C(=O)C1=O [PIPERACILLIN]
Enterobacter cloacae [23]
  MIC: > 256 µg/mL
Klebsiella pneumoniae [24]
  MIC: 8 µg/mL
Enterobacter cloacae [25]
  MIC: 1 µg/mL
Escherichia coli [26]
  MIC: 1 µg/mL
Enterobacter cloacae [27]
  MIC: 2 µg/mL
Escherichia coli [28]
  MIC: 1 µg/mL
Enterobacter cloacae [29]
  MIC: 1 µg/mL
Enterobacter cloacae [30]
  MIC: 1 µg/mL
Enterobacter cloacae [31]
  MIC: 2 µg/mL
Klebsiella pneumoniae [32]
  MIC: 1 µg/mL

Source: ChEMBL document CHEMBL1275556, “High prevalence of plasmid-mediated quinolone resistance genes qnr and aac(6')-Ib-cr in clinical isolates of Enterobacteriaceae from nine teaching hospitals in China” (2008)
